Data set [1] has as its system HeLa. Nature of the data set: In vitro cytostatic activity against human HeLa cells assessed as cell growth after 72 hrs by colorimetric method. The data set is classed as functional. The conditions noted are these: read-out: ED50 (the source's name). In outline: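 HeLa cells at 10⁵ cells/mL in Eagle's minimal medium with 10% fetal calf serum, Leighton tubes, 37 °C. Compound added 2-3 h after attachment, suspended in sterile saline with 0.05% Tween 80 (10% of final volume). Incubated 72 h at 37 °C. Growth measured as cell protein by the Oyama-Eagle colorimetric method. 6-Mercaptopurine was the positive control. ED50 in μg/mL.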

Data set [2] concerns Mus musculus. As to the kind of experiment: In vivo cytostatic activity against mouse Ehrlich carcinoma ascites allografted in ip dosed ICR swiss mouse assessed as median survival time administered qd for 9 days beginning 24 hrs after tumor implantation. Format: functional, organism-based. In outline:
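Female ICR Swiss mice (19-22 g) carrying Ehrlich ascites carcinoma, following NCI protocols 1100/1200. Compound suspended in 0.9% NaCl with 0.5% Tween 80 and given ip at 0.4 mL, once daily for 9 days starting 24 h after implantation. Groups of 6 treated and 30 control mice. 5-Fluorouracil at 20 mg/kg was the positive control. T/C = median survival of treated over control, ×100.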

Data set [3] can be described thus: In vivo cytostatic activity against mouse Ehrlich carcinoma ascites allografted in ICR swiss mouse assessed as median survival time at 100 mg/kg, ip administered qd for 9 days beginning 24 hrs after tumor implantation relative to control. The settings on record: route intraperitoneal. Format: functional. In outline:
(§1)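 Female ICR Swiss mice (19-22 g) bearing Ehrlich ascites carcinoma, per NCI protocols 1100/1200; compound suspended in 0.9% NaCl with 0.5% Tween 80, given ip at 0.4 mL once daily for 9 days from 24 h post-implant. Groups of 6 treated vs 30 controls; 5-fluorouracil 20 mg/kg/injection as positive control. T/C = treated/control median survival time as percentage.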

For data set [4], the system named is Mus musculus. Nature of the data set: Toxicity in ICR swiss mouse allografted with mouse Ehrlich carcinoma ascites assessed as change in body weight at 100 mg/kg, ip administered qd for 9 days beginning 24 hrs after tumor implantation. Format: organism-based. Set-up: dose 100 mg/kg, route intraperitoneal. The conditions noted are these: in vivo. In outline: (§2)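 Female ICR Swiss mice (19-22 g) carrying Ehrlich ascites carcinoma. Compound suspended in 0.9% NaCl with 0.5% Tween 80 and given ip at 0.4 mL, once daily for 9 days starting 24 h after implantation. Groups of 6 treated and 30 control mice. Read-out is the weight difference in grams between treated and control animals.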

A short description of data set [5]: In vivo cytostatic activity against mouse Ehrlich carcinoma ascites allografted in ICR swiss mouse assessed as median survival time at 75 mg/kg, ip administered qd for 9 days beginning 24 hrs after tumor implantation relative to control. Format: functional. The settings on record: route intraperitoneal. In outline:
as §1

Data set [6] relates to P388. Nature of the data set: In vivo cytostatic activity against mouse P388 cells allografted in mouse assessed as increase in host life span at 50 mg/kg. Format: functional.
The subject of data set [7] is Mus musculus. Nature of the data set: Toxicity in ICR swiss mouse allografted with mouse Ehrlich carcinoma ascites assessed as change in body weight at 75 mg/kg, ip administered qd for 9 days beginning 24 hrs after tumor implantation. Format: organism-based. Set-up: dose 75 mg/kg, route intraperitoneal. The settings on record: in vivo. In outline:
as §2

Values after ≈ are worked out from the molar mass of the structure shown. Active and inactive are the calls of the source. The calls are words filed in the database; no cut-off is given here.

For the compound `ICc1cn(Cc2ccccc2)nn1`, in data set [1], the EC50 stood at 2 mg/L (≈ 6.69 µM). Further, the result in data set [2] was inactive.
For `CC(=O)OC[C@H]1O[C@@H](n2cc(CCl)nn2)[C@H](OC(C)=O)[C@@H](OC(C)=O)[C@@H]1OC(C)=O`, the EC50 in data set [1] was 37 mg/L (≈ 82.6 µM).
Same read-out and setting: next, `CC(=O)N[C@@H]1[C@@H](OC(C)=O)[C@H](OC(C)=O)[C@@H](COC(C)=O)O[C@H]1n1nncc1CCl`: 25 mg/L (≈ 55.9 µM); `CC(=O)OC[C@H]1O[C@@H](n2nnc(CCl)c2CCl)[C@H](OC(C)=O)[C@@H](OC(C)=O)[C@@H]1OC(C)=O`: 6 mg/L (≈ 12.1 µM).
Same read-out and setting: next, `CC(=O)OC[C@H]1O[C@@H](n2nncc2CCl)[C@H](OC(C)=O)[C@@H](OC(C)=O)[C@@H]1OC(C)=O`: 25 mg/L (≈ 55.8 µM).
For `CC(=O)OC[C@H]1O[C@@H](n2nncc2CBr)[C@H](OC(C)=O)[C@@H](OC(C)=O)[C@@H]1OC(C)=O`, in data set [1], the EC50 was 4 mg/L (≈ 8.13 µM). Moreover, the result in data set [2] was inactive.
Turning to `CC(=O)N[C@@H]1[C@@H](OC(C)=O)[C@H](OC(C)=O)[C@@H](COC(C)=O)O[C@H]1n1cc(CBr)nn1`, the EC50 in data set [1] turned out to be 20 mg/L (≈ 40.7 µM).
The same measure, in the same setting: for `CC(=O)N[C@@H]1[C@@H](OC(C)=O)[C@H](OC(C)=O)[C@@H](COC(C)=O)O[C@H]1n1cc(CCl)nn1` the value was 20 mg/L (≈ 44.8 µM); for `CC(=O)N[C@@H]1[C@@H](OC(C)=O)[C@H](OC(C)=O)[C@@H](COC(C)=O)O[C@H]1n1nncc1CO`, above 100 mg/L.
With `BrCc1cn(Cc2ccccc2)nn1`, the EC50 in data set [1] turned out to be 2 mg/L (≈ 7.93 µM). Moreover, the result in data set [2] was inactive.
Regarding `ClCc1cn(Cc2ccccc2)nn1`, in data set [1], the EC50 turned out to be 18 mg/L (≈ 86.7 µM).
Same read-out and setting: for `CC(=O)N[C@@H]1[C@@H](OC(C)=O)[C@H](OC(C)=O)[C@@H](COC(C)=O)O[C@H]1n1nnc(CO)c1CO` the value was above 100 mg/L.
Consider `CC(=O)OC[C@H]1O[C@@H](n2nnc(CBr)c2CBr)[C@H](OC(C)=O)[C@@H](OC(C)=O)[C@@H]1OC(C)=O`, for which the EC50 in data set [1] was determined as 3 mg/L (≈ 5.13 µM). In data set [2], the result was inactive.
For the compound `FCc1cn(Cc2ccccc2)nn1`, in data set [1], the EC50 is above 100 mg/L.
Still for that read-out and setting: for `Sc1ncnc2nc[nH]c12` [MERCAPTOPURINE ANHYDROUS] the value was 0.1 mg/L (≈ 0.657 µM).
Still for that read-out and setting: for `CC(=O)N[C@@H]1[C@@H](OC(C)=O)[C@H](OC(C)=O)[C@@H](COC(C)=O)O[C@H]1n1cc(CO)nn1` the value was above 100 mg/L.
For `CC(=O)OC[C@H]1O[C@@H](n2nnc(CO)c2CO)[C@H](OC(C)=O)[C@@H](OC(C)=O)[C@@H]1OC(C)=O`, in data set [1], the EC50 was above 100 mg/L.
The term T/C denotes the ratio of treated to control. As to `CC(=O)OC[C@H]1O[C@@H](n2cc(CI)nn2)[C@H](OC(C)=O)[C@@H](OC(C)=O)[C@@H]1OC(C)=O`, the T/C in data set [3] was found to be 195%. Besides, the EC50 in data set [1] came out at 2 mg/L (≈ 3.71 µM). In addition, the result in data set [2] was Active. The Activity in data set [4] is -1.1 g.
`CC(=O)OC[C@H]1O[C@@H](n2cc(CBr)nn2)[C@H](OC(C)=O)[C@@H](OC(C)=O)[C@@H]1OC(C)=O`: the EC50 in data set [1] came to 3.5 mg/L (≈ 7.11 µM). Moreover, the T/C in data set [5] was determined as 145%; in data set [6] it was 163%. The result in data set [2] was Active. Moreover, the Activity in data set [7] was -0.5 g.

For the origin of these results see ChEMBL document CHEMBL3227951, “Alkylating nucleosides 1. Synthesis and cytostatic activity of N-glycosyl(halomethyl)-1,2,3-triazoles. A new type of alkylating agent” (J Med Chem, 1979).
